Source: publication PMC6583924 (European journal of medicinal chemistry, 2017)

Columns and labels:
(h)V1a = (h)V1a (Homo sapiens, UniProt P37288); experiment: In vitro V1a binding assay; details: for inhibition at 0.01 µM: read-out: % Binding inhibition (10^−8M); for inhibition at 0.001 µM: read-out: % Binding inhibition (10^−9M); for V1a binding affinity (in words): structure-activity discussion of Tables 1 and 2
How it was run: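 [3H]AVP (0.3 nM; KD 0.5 nM) competition binding on human recombinant V1a expressed in CHO cells, 60 min at RT. Nonspecific binding was defined with 1 µM AVP. Test compounds were run at selected concentrations, two independent experiments each in duplicate, with % binding inhibition recorded. IC50 came from a one-site sigmoidal variable-slope fit; Ki was calculated by Cheng–Prusoff.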

Lipophilicity logD7,4 = assay type: physicochemical; details: pH 7.4
CD-1 mouse brain = experiment: Effect of anesthetics on radiotracer brain uptake in CD-1 mice; assay type: in vivo; details: anesthetic ip 80 mg/kg, 30 min prior the radiotracer; 30 min after radiotracer
V2 = details: read-out: Ki V2; cited from earlier work

Chain of (h)V1a (P37288 whole entry): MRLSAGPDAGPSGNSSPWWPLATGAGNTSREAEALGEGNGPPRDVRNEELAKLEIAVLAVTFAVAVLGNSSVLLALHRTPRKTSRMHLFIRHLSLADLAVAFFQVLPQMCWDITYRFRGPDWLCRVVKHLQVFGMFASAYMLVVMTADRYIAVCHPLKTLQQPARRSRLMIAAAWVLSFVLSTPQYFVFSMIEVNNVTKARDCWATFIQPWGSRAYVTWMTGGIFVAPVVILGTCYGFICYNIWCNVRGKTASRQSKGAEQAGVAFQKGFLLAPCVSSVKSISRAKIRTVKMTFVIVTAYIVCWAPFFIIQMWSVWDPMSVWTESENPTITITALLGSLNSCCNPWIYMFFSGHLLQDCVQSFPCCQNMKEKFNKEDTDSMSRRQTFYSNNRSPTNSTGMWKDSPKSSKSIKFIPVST

Row | Compound | inhibition at 0.01 µM ((h)V1a) [%] | inhibition at 0.001 µM ((h)V1a) [%] | logD (Lipophilicity logD7,4) | V1a binding affinity (in words) ((h)V1a) | Effect on radiotracer brain uptake (CD-1 mouse brain) | Ki ((h)V1a) [nM] | Ki (V2) [nM]
1 | COc1cc(C(=O)N2CC3(C)CC2CC(C)(C)C3)ccc1-c1c[nH]c2ccncc12 (centres unmarked) [8f, (3Methoxy-4-(1H-pyrrolo[3,2-c]pyridin-3-yl)phenyl)(1,3,3-trimethyl-6-aza-bicyclo[3.2.1]octan-6yl)methanone] | 39.5 | 5.2 | 2.8 | – | – | – | –
2 | Cc1ccccc1-c1ccc(C(=O)N2CC3(C)CC2CC(C)(C)C3)c(F)c1 (centres unmarked) [8k, (3-Fluoro-6’-methylbiphenyl-4-yl)(1,3,3-trimethyl-6-aza-bicyclo[3.2.1]octan-6-yl)methanone] | 81.2 | 22.8 | 5.8 | good binding affinity | – | – | –
3 | Cc1cnccc1-c1ccc(C(=O)N2CC3(C)CC2CC(C)(C)C3)cc1 (centres unmarked) [8h, (4-(3-Methylpyridin-4-yl)phenyl)(1,3,3-trimethyl-6-aza-bicyclo[3.2.1]octan-6-yl)methanone] | 28.9 | 10.5 | 4.4 | – | – | – | –
4 | COc1cc(C(=O)N2CCN(C)CC2)ccc1-c1c[nH]c2ccccc12 [13a, (4-(1H-Indol-3-yl)-3-methoxyphenyl)(4-methylpiperazin-1-yl)methanone] | 4.7 | 15.7 | 0.7 | – | – | – | –
5 | COc1cc(C(=O)N2CC3(C)CC2CC(C)(C)C3)ccc1-c1ccc(F)nc1 (centres unmarked) [8a, (4-(6Fluoropyridin-3-yl)-3-methoxyphenyl)(1,3,3-trimethyl-6-aza-bicyclo[3.2.1]octan-6yl)methanone] | 33.9 | 2.9 | 3.9 | lower binding affinity compared to the lead 1 | – | – | –
6 | CNC1(c2ccccc2Cl)CCCCC1=O (centres unmarked) [Ketamine] | – | – | – | – | did not significantly change | – | –
7 | COc1cc(C(=O)NC23CC4CC(CC(C4)C2)C3)ccc1-c1c[nH]c2ccccc12 [13d, N-Adamantan-1-yl-4-(1H-indol-3-yl)-3-methoxybenzamide] | 4.8 | 7.4 | 5.8 | – | – | – | –
8 | COc1cc(C(=O)N2CCCN(C)CC2)ccc1-c1c[nH]c2ccccc12 [13c, (4-(1H-Indol-3-yl)-3-methoxyphenyl)(4-methyl-1,4-diazepan-1-yl)methanone] | 6.2 | 5.7 | 0.2 | – | – | – | –
9 | CC1(C)CC2CC(C)(CN2C(=O)c2ccc(-c3c[nH]c4ccccc34)cc2F)C1 (centres unmarked) [6b, (2-Fluoro-4-(1H-Indol-3-yl)phenyl)(1,3,3-trimethyl-6-aza-bicyclo[3.2.1]octan-6-yl)methanone] | 77.1 | 33.4 | 4.8 | lower binding affinity compared to the lead 1 | – | – | –
10 | Cc1ccncc1-c1ccc(C(=O)N2CC3(C)CC2CC(C)(C)C3)c(F)c1 (centres unmarked) [8l, (2Fluoro-4-(4-methylpyridin-3-yl)phenyl)(1,3,3-trimethyl-6-aza-bicyclo[3.2.1]octan-6yl)methanone] | 19.8 | 2.4 | 4.5 | poor V1a binding affinity | – | – | –
11 | COc1cc(C(=O)N2CC3(C)CC2CC(C)(C)C3)ccc1-c1c[nH]c2cnccc12 (centres unmarked) [8e, (3Methoxy-4-(1H-pyrrolo[2,3-c]pyridin-3-yl)phenyl)(1,3,3-trimethyl-6-aza-bicyclo[3.2.1]octan-6yl)methanone] | 44.2 | -4.7 | 3.5 | – | – | – | –
12 | COc1cc(C(=O)N2CC3(C)CC2CC(C)(C)C3)ccc1-c1cccnc1F (centres unmarked) [8b, (4-(2Fluoropyridin-3-yl)-3-methoxyphenyl)(1,3,3-trimethyl-6-aza-bicyclo[3.2.1]octan-6yl)methanone] | 16 | 9.7 | 4 | lower binding affinity compared to the lead 1 | – | – | –
13 | COc1cc(C(=O)N2CC3(C)CC2CC(C)(C)C3)ccc1-c1cn(C)c2ccccc12 (centres unmarked) [8c, (3Methoxy-4-(1-methyl-1H-indol-3-yl)phenyl)(1,3,3-trimethyl-6-aza-bicyclo[3.2.1]octan-6yl)methanone] | 18.7 | 1.8 | 6 | decrease in binding affinity | – | – | –
14 | COc1cc(C(=O)N2CCC(F)(F)CC2)ccc1-c1c[nH]c2ccccc12 [13b, (4-(1H-Indol-3-yl)-3-methoxyphenyl)(4,4-difluoropiperidin-1-yl)methanone] | 9 | 13.7 | 1.6 | – | – | – | –
15 | COc1cc(C(=O)N2CC3(C)CC2CC(C)(C)C3)ccc1-c1c[nH]c2ncccc12 (centres unmarked) [8d, (3Methoxy-4-(1H-pyrrolo[2,3-b]pyridin-3-yl)phenyl)(1,3,3-trimethyl-6-aza-bicyclo[3.2.1]octan-6yl)methanone] | 28.7 | 4.4 | 2.9 | – | – | – | –
16 | Cc1ccncc1-c1ccc(C(=O)N2CC3(C)CC2CC(C)(C)C3)cc1 (centres unmarked) [8i, (4-(4-Methylpyridin-3-yl)phenyl)(1,3,3-trimethyl-6-aza-bicyclo[3.2.1]octan-6-yl)methanone] | 43.9 | 12.8 | 4.4 | – | – | – | –
17 | CC1(C)CC2CC(C)(CN2C(=O)c2ccc(-c3c[nH]c4ccccc34)c(OCCF)c2)C1 (centres unmarked) [6c, (3-(2fluoroethoxy)-4-(1H-indol-3-yl)phenyl)(1,3,3-trimethyl-6-aza-bicyclo[3.2.1]octan-6yl)methanone] | 92.6 | 45.1 | 4.9 | high binding affinity | – | – | –
18 | COc1cc(C(=O)N2C[C@]3(C)C[C@H]2CC(C)(C)C3)ccc1-c1c[nH]c2ccccc12 [(1S,5R)-1, (4-(1Hindol-3-yl)-3-methoxyphenyl)((1S,5R)-1,3,3-trimethyl-6-azabicyclo[3.2.1]octan-6-yl)methanone] | 87.9 | 51.4 | 4.7 | – | – | 0.66 | 600
19 | Cc1ccccc1-c1ccc(C(=O)N2CC3(C)CC2CC(C)(C)C3)cc1 (centres unmarked) [8g, (2’-Methylbiphenyl-4-yl)(1,3,3-trimethyl-6-aza-bicyclo[3.2.1]octan-6-yl)methanone] | 84.3 | 23.7 | 5 | good binding affinity | – | – | –
20 | Cc1ncccc1-c1ccc(C(=O)N2CC3(C)CC2CC(C)(C)C3)cc1 (centres unmarked) [8j, (4-(2-Methylpyridin-3-yl)phenyl)(1,3,3-trimethyl-6-aza-bicyclo[3.2.1]octan-6-yl)methanone] | 18.2 | -6.6 | 4.4 | – | – | – | –
21 | COc1cc(C(=O)Nc2ccc(F)cc2)ccc1-c1c[nH]c2ccccc12 [13e, N-(4-Fluorophenyl)-4-(1H-indol-3-yl)-3-methoxybenzamide] | 4.6 | 5 | 3.2 | – | – | – | –
